Screening results (PubChem BioAssay)
MT stabilize HCS: microtubule stabilization, imaging screen | HeLa tubulin immunostaining HCS, 24 h; share of cells brighter than vehicle mean+2SD | % tubulin-high responders, % at 10 µM | 200,000 tested, 0.83% active | AID 2205;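 active means plate Z-score above 3 for both tubulin-high and condensed-nucleus cell shares, with cell loss under 80%, at 10 µM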;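 further: anti alpha tubulin signal scored within the nucleus-defined area of each cell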
HSV augment: increases HSV replication in cells; maximum fold increase; HSV replication augmentation in cells, fold increase; 220,000 tested, 0.005% active; in the data active means maximum fold increase above about 1.5; tested in PC3 cells
b-catenin transl: modulators of beta-catenin nuclear translocation | AID 1665 | nuclear translocation activity, % at 5 µM | 190,000 tested, 0.3% active | HeLa beta-catenin nuclear translocation, immunofluorescence imaging;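 active means nuclear translocation activity above 50% at 5 µM, with a well cell count of 50 or more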;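 further: per-cell ratio of nuclear to cytoplasmic median beta-catenin stain intensity; plate controls were DMSO negative control for no effect and GSK-3 inhibitor IX positive control for full effect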
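Signal – beta-catenin immunofluorescence imaging with DAPI · Test system – human HeLa cell line · Dosing – 5 µM primary single dose, 0.1% DMSO, 0.02–20 µM confirmation series · Measure – % activation, nuclear-to-cytoplasmic median beta-catenin signal ratio per cell · Incubation – 24 h compound exposure at 37°C, 5% CO2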
Dynein cargo inh: dynein cargo transport inhibition; 3617.4 mouse cells, GR-EGFP nuclear translocation imaging; test concentration mostly 20 µM; stimulated with dexamethasone, 1 µM; stronger effect = lower value; z-score, hits read low; 220,000 tested, 0.47% active;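 active means plate z-score of nuclear minus cytoplasmic receptor signal below a set negative limit, without overly bright fluorescence or cell loss, cut at about -3.5 in these data, passing the limit was not always enough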;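 further: z-score of nuclear minus cytoplasmic ring GR-EGFP intensity difference per well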
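medium = tetracycline-free induction medium containing charcoal-stripped FBS | also added = 1.0 µM final dexamethasone stimulus | schedule = 48 h induction, 1 h compound, 30 min dex at 37 °C | technique = fixed, Hoechst-stained cells imaged at 10x for EGFP | measure = GR-EGFP nuclear translocation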
L major viab: reduces viability of Leishmania major promastigotes; resazurin fluorescence viability; 200,000 tested, 9% active; inhibition, % at 10 µM; in the data active means inhibition above about 50%;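 further: promastigotes grown with compound for 44 hours at 28 °C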
An asterisk follows results filed as active; i = inactive; ? = inconclusive; / = no result given. Hits are enriched below; roughly 8.9% of the tested compounds scored in any of these assays.

SMILES | MT stabilize HCS | HSV augment | b-catenin transl | Dynein cargo inh | L major viab
CC(=O)N(C1=NCCCS1)c1ccc(F)cc1 | 3 | i | -6 | -0.78 | 13
O=C(CN1CC=C(c2ccccc2)CC1)Nc1c(Cl)cccc1Cl | 5 | i | 0 | 0.0059 | 5
O=C(c1cc(C(=O)NCc2ccccc2)c(=O)n(Cc2ccccc2)c1)c1cc(Br)ccc1O | 2 | i | 1 | 0.076 | 99*
CCCCn1c(O)c(C(C)=NC(C)c2ccccc2)c(=O)[nH]c1=O (centres undefined) | 7 | i | 3 | -1.5 | 12
Cc1ccc(-c2cc(C(F)F)n3ncc(C(=O)N4CCC5(CC4)OCCO5)c3n2)cc1 | 1 | i | -5 | -0.82 | 11
Cc1ccc2c(c1)C1CN(C)CCC1N2C(=O)c1ccco1 (centres undefined) | 2 | i | -4 | -1.3 | 0
Cc1ccc(O)c(C(=O)c2cc(C(=O)NCc3ccccc3)c(=O)n(Cc3ccccc3)c2)c1 | 3 | i | 0 | 0.56 | 78*
COc1cccc(C(=O)C2CCCN(Cc3ccc4nsnc4c3)C2)c1 (centres undefined) | 3 | i | 0 | -1.2 | 87*
CCCCn1c(=O)c(C=Nc2cccnc2Cl)c(O)n(CCCCl)c1=O | 4 | i | 0 | 0.76 | -5
CC1(C)CC(CCNCc2ccc3c(c2)OCO3)(Cc2ccccc2)CCO1 (centres undefined) | / | i | -1 | -0.21 | 89*
Cc1cc2c(s1)NC(=O)CN=C2c1cccs1 | 3 | i | 0 | -0.39 | 2
CNc1cc(N2CCNCC2)ccc1[N+](=O)[O-] | 6 | i | -3 | 0.49 | 6
Cc1ccsc1C(=O)C1CCCN(Cc2cccc(OCCO)c2)C1 (centres undefined) | 1 | i | 0 | 1.4 | -2
CCCCCSc1cc(OC)c(CCNC)cc1OC | 2 | i | -2 | 2.3 | 100*
O=C(CNC(=O)c1ccccc1Cl)Nc1ccc(Br)cc1C(=O)c1ccccc1 | 3 | i | -4 | -0.084 | 5
Cc1nc2cc(C(F)(F)F)ccc2n1C1CCN(Cc2nnnn2CCc2ccccc2)CC1 | 4 | i | -3 | -0.22 | 98*
COc1cccc(CNC2CN3CCC2CC3)c1OC (centres undefined) | 2 | i | -5 | -0.11 | -2
COc1ccc(C(=O)C2CCCN(Cc3cnc(C)s3)C2)c(OC)c1 (centres undefined) | 4 | i | 1 | 0.82 | 87*
Cc1nc2cc(F)ccc2n1C1CCN(Cc2nnnn2CCc2ccccc2)CC1 | 2 | i | -5 | -0.64 | 32
CCCNC(=O)c1c(N)n(CC2CCCO2)c2nc3ccccc3nc12 (centres undefined) | 2 | i | -4 | -0.19 | 30
O=C(c1cccn2c(=O)c3cc(Br)ccc3nc12)N1CCC2(CC1)OCCO2 | 4 | i | / | -0.75 | 3
O=C1NC(=O)N(c2ccccc2F)C(=O)/C1=C/c1ccc(Sc2nc3ccccc3[nH]2)o1 | 5 | ? | 0 | 1.1 | -4
Cc1cccc(CSc2nc3c(cc2C#N)CN(C)CC3)c1 | 6 | i | -1 | 0.7 | 21
Nc1nonc1C(=O)N/N=C/c1ccc([N+](=O)[O-])o1 | 2 | i | -1 | -2.6 | 83*
CC(NCc1ccc(Cl)c(Cl)c1)C(O)c1ccccc1 (centres undefined) | 1 | i | 0 | -1.1 | 91*
SMILES | MT stabilize HCS | HSV augment | b-catenin transl | Dynein cargo inh | L major viab
O=c1cccc2n1CC1CC2CN(Cc2cccc(Cl)c2Cl)C1 (centres undefined) | 5 | i | -6 | -1.2 | 16
CN1C(=O)N(C)C(=O)C2(Cc3c(nc4ccccn4c3=O)N3CCc4ccccc4C32)C1=O (centres undefined) | 2 | i | -2 | 1.1 | 70*
COc1cc(/C=C(/C)[N+](=O)[O-])ccc1OCc1ccccc1Cl | 6 | i | 0 | -2 | 100*
O=C(NCCCN1CCOCC1)C(Cl)(Cl)Cl | 3 | i | / | -0.081 | 53*
CP(=O)(Nc1ccc(Cl)cc1)c1nc2c(s1)CCCC2 (centres undefined) | / | i | 1 | -0.94 | /
CN1CN(c2cccc([N+](=O)[O-])c2)CN=C1N[N+](=O)[O-] | 5 | i | -3 | 0.64 | -6
CC(=O)N(C1=NCCCS1)c1ccc(Cl)cc1 | 3 | i | / | -0.64 | 96*
Cc1cccn2c(=O)c3c(nc12)N1CCC(Cc2ccccc2)CC1C1(C3)C(=O)N(C)C(=O)N(C)C1=O (centres undefined) | 2 | i | 1 | -0.22 | 59*
O=[N+]([O-])c1ccc(N2CCNCC2)cc1NCc1ccco1 | 6 | i | / | 3.9 | 101*
O=C(c1ccc(Cl)cc1)C1CCCN(C2CCSCC2)C1 (centres undefined) | 4 | i | -1 | -0.91 | 91*
O=C(CN1CC=C(c2ccccc2)CC1)Nc1cc(Cl)ccc1Cl | 2 | i | 2 | -0.5 | 55*
CCCCn1c(NC(=O)c2ccco2)c(C(=O)OCC)c2nc3ccccc3nc21 | 1 | i | -1 | 2.2 | 76*
COc1ccc(N2C(=O)/C(=C/C=C/c3ccccc3[N+](=O)[O-])C(=O)NC2=S)cc1 | 4 | i | 1 | -3.5 | 92*
O=C1NC(=O)N(Cc2ccco2)C(=O)/C1=C/c1ccc(-c2cccc([N+](=O)[O-])c2)o1 | 2 | i | -1 | -3.2 | 99*
CCSc1cc(C2C(C#N)=C(N)Oc3n[nH]c(C)c32)c(C)o1 (centres undefined) | 5 | i | / | -2.9 | 94*
CN1CCC2(CC1)N=C(c1ccc(F)cc1)C(=S)N2 | 1 | i | 0 | 1.3 | 1
CCN1C(=O)/C(=C/c2ccc(N(CC)CC)cc2OC)C(=O)NC1=S | 4 | i | 2 | 1.1 | 99*
O=C(O)C1C2c3ccccc3C(c3ccccc32)C1C(=O)Nc1ccccc1 (centres undefined) | 1 | i | 0 | 0.6 | 73*
O=C(COc1ccc(Cl)cc1)NC1CN2CCC1CC2 (centres undefined) | 4 | i | -8 | -0.44 | 99*
CC(C)(C)c1nc(N2CCN(C(=O)c3ccco3)CC2)c2nnn(Cc3ccccc3Cl)c2n1 | 5 | i | 3 | -0.81 | 48
COc1cccc(C(=O)C2CCCN(Cc3cccc(C)n3)C2)c1 (centres undefined) | 3 | i | 2 | 2 | 29
Cc1ncc(CN2CCCC(C(=O)c3ccc(C(C)(C)C)cc3)C2)s1 (centres undefined) | 2 | i | 0 | 2.7 | 91*
CCOC(=O)C(O)(c1ccc(N(CC)S(=O)(=O)c2ccccc2)cc1)C(F)(F)F (centres undefined) | 4 | i | -3 | -0.33 | 100*
CN1C(=O)N(C)C(=O)C2(Cc3c(nc4ccccn4c3=O)N3CCC(Cc4ccccc4)CC32)C1=O (centres undefined) | / | / | 3 | / | /
Cc1cc(Cl)ccc1OC(C)C(=O)O (centres undefined) | 4 | i | -5 | -0.57 | -3
